ChEMBL document CHEMBL1131064, “Design, synthesis, and anticonvulsant activity of 1-(pyrid-3-ylsulfonamido)-2-nitroethylenes” (J Med Chem, 1998)

Columns and labels:
Mus musculus [1] = assay: Tested for anticonvulsant activity by measuring its ability to protect against bicuculline (2.7 mg/kg) induced convulsions at the time of peak effect of 4h.; assay type: functional
Mus musculus [2] = assay: Tested for anticonvulsant activity by measuring its ability to protect against pentetrazole (85 mg/kg) induced convulsions at the time of peak effect of 4h.; assay type: functional
Outline: (§1)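 Groups of eight male OF-1 mice (22-25 g) received the test compound ip (10 mL/kg) at doses up to 100 mg/kg. At the MES-derived time of peak effect, pentetrazole 85 mg/kg in 0.9% NaCl was given sc and protection against convulsions recorded. ED50 and 95% confidence intervals were computed by Litchfield–Wilcoxon.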

[3] = Neurotoxicity was evaluated at a time of peak effect of 4 hr; assay type: toxicity; settings: mouse
Mus musculus [4] = organism: Mus musculus; assay: Tested for anticonvulsant activity by measuring its ability to protect against electric shock in maximal electroshock seizure (MES) test at the time of peak effect of 4 hr; assay type: functional
Mus musculus [5] = assay: Tested for anticonvulsant activity by measuring its ability to protect against strychnine(1.2 mg/kg) induced convulsions at the time of peak effect of 4 hr; assay type: functional
Mus musculus [6] = assay: Tested for anticonvulsant activity by measuring its ability to protect against NMDLA(340 mg/kg) induced convulsions at the time of peak effect of 4h.; assay type: functional
[7] = Partition coefficient in 1-octanol phosphate buffer at pH 7.40; assay type: physicochemical; settings: pH 7.4
Outline: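 Shake-flask partition between 1-octanol and phosphate buffer at pH 7.40.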

Mus musculus [8] = organism: Mus musculus; assay: Tested for anticonvulsant activity by measuring rate of mice protected against electric shock applied at 0.5 hr after injection in maximal electroshock seizure (MES) test; out of 6; assay type: functional
Outline: (§2)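 Screen in male OF-1 mice (22-25 g), groups of six or seven, given 30 mg/kg ip at 10 mL/kg. Corneal electroshock (50 mA, 60 Hz, 0.2 s) was applied 0.5 or 3 h post-injection. Protection was scored as abolition of hind limb tonic extension and reported as the rate of protected mice.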

Mus musculus [9] = organism: Mus musculus; assay: Tested for anticonvulsant activity by measuring rate of mice protected against electric shock applied at 3 hr after injection in maximal electroshock seizure (MES) test; out of 7; assay type: functional; outline: as §2
Rattus norvegicus = assay: Urinary volume excreted over 4 hr by rats after oral administration of 30 mg/kg; assay type: functional, Urine
Outline: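 Male Wistar rats (193-229 g) were dosed orally with 30 mg/kg in 0.9% NaCl/0.1% methocel at 40 mL/kg; three rats shared a metabolism cage. Urine was collected over 4 h and expressed as mL/kg.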

[10] = Partition coefficient (logP); assay type: physicochemical; settings: octanol/water
Outline: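 log P obtained by extrapolation from RP-HPLC log k′. The basis is a correlation of log k′ with shake-flask log P in 1-octanol/phosphate buffer pH 7.40, built from reference compounds.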

Mus musculus [11] = organism: Mus musculus; assay: Tested for anticonvulsant activity by measuring rate of mice protected against electric shock applied at 3 h after injection in maximal electroshock seizure (MES) test; out of 6; assay type: functional; outline: as §2
Mus musculus [12] = assay: Tested for anticonvulsant activity by measuring its ability to protect against NMDLA(340 mg/kg) induced convulsions at the time of peak effect of 3h.; assay type: functional
Outline: (§3)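 OF-1 male mice, eight per group, were given compound ip at up to 100 mg/kg. At the MES time of peak effect, a convulsant in 0.9% NaCl was injected sc; bicuculline was dissolved in warmed 0.1 N HCl/0.9% NaCl and used within 30 min. ED50 with 95% CI was computed by Litchfield–Wilcoxon.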

Mus musculus [13] = assay: Tested for anticonvulsant activity by measuring its ability to protect against bicuculline (2.7 mg/kg) induced convulsions at the time of peak effect of 3h.; assay type: functional
Outline: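 Male OF-1 mice (22-25 g), eight per group, given the test compound ip (10 mL/kg) at doses up to 100 mg/kg. Bicuculline 2.70 mg/kg, dissolved in warmed 0.1 N HCl plus 0.9% NaCl (10 mL/kg) and used within 30 min, was injected sc at the MES time of peak effect. Protection scored; ED50 with 95% CI by Litchfield–Wilcoxon.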

Mus musculus [14] = organism: Mus musculus; assay: Tested for anticonvulsant activity by measuring its ability to protect against electric shock in maximal electroshock seizure (MES) test at the time of peak effect of 3h; assay type: functional
Outline: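 Male OF-1 mice (22-25 g) were dosed ip at 10 mL/kg and tested at the peak-effect time. Corneal electroshock was 50 mA, 60 Hz, 0.2 s; protection meant abolition of hind limb tonic extension. Groups of eight mice received varying doses. ED50 with 95% CI was computed by Litchfield–Wilcoxon.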

Mus musculus [15] = assay: Tested for anticonvulsant activity by measuring its ability to protect against pentetrazole (85 mg/kg) induced convulsions at the time of peak effect of 3h.; assay type: functional; outline: as §3
[16] = Neurotoxicity was evaluated at a time of peak effect of 3h; assay type: toxicity; settings: mouse
Mus musculus [17] = assay: Tested for anticonvulsant activity by measuring its ability to protect against strychnine(1.2 mg/kg) induced convulsions at the time of peak effect of 3h; assay type: functional; outline: as §3
Mus musculus [18] = assay: Tested for anticonvulsant activity by measuring its ability to protect against pentetrazole (85 mg/kg) induced convulsions at the time of peak effect of 2 hr.; assay type: functional; outline: as §1
Mus musculus [19] = assay: Tested for anticonvulsant activity by measuring its ability to protect against strychnine(1.2 mg/kg) induced convulsions at the time of peak effect of 2 hr; assay type: functional; outline: as §3
Mus musculus [20] = assay: Tested for anticonvulsant activity by measuring its ability to protect against bicuculline (2.7 mg/kg) induced convulsions at the time of peak effect of 2 hr.; assay type: functional; outline: as §3
Mus musculus [21] = assay: Tested for anticonvulsant activity by measuring its ability to protect against NMDLA(340 mg/kg) induced convulsions at the time of peak effect of 2 hr.; assay type: functional; outline: as §3
Mus musculus [22] = organism: Mus musculus; assay: Tested for anticonvulsant activity by measuring its ability to protect against electric shock in maximal electroshock seizure (MES) test at the time of peak effect of 2 hr

Structure (SMILES) | No. of mice protected (Mus musculus [8]) | No. of mice protected (Mus musculus [9]) | Diuresis (Rattus norvegicus) [mL/kg] | logP [10] | No. of mice protected (Mus musculus [11]) | also measured
O=S(=O)(NC(=S)NC1CCCCC1)c1cnccc1NC1CCCCCCC1 |  |  |  |  |  | ED50 (Mus musculus [1]): > 100 mg/kg; ED50 (Mus musculus [2]): > 100 mg/kg; TD50 at 4 h [3]: 147 mg/kg; ED50 (Mus musculus [4]): 1.19 mg/kg; ED50 (Mus musculus [5]): > 100 mg/kg; ED50 (Mus musculus [6]): > 100 mg/kg
CC(C)N/C(=C\[N+](=O)[O-])NS(=O)(=O)c1cnccc1NC1CCCC1 |  |  |  |  |  | logD [7]: 0.538
O=[N+]([O-])/C=C(\NC1CCCCCC1)NS(=O)(=O)c1cnccc1NC1CCCCC1 | 0 | 5 | 20 | 1.97 |  | 
O=[N+]([O-])/C=C(\NC1CCCCCC1)NS(=O)(=O)c1cnccc1NC1CCCCCC1 | 1 |  | 25 | 2.3 | 5 | 
CCNc1ccncc1S(=O)(=O)N/C(=C/[N+](=O)[O-])NC(C)C |  |  |  |  |  | logD [7]: -0.482
O=[N+]([O-])/C=C(\NC1CCCCC1)NS(=O)(=O)c1cnccc1NC1CCCCCCC1 | 1 | 7 | 22 | 2.31 |  | ED50 (Mus musculus [12]): > 100 mg/kg; ED50 (Mus musculus [13]): > 100 mg/kg; ED50 (Mus musculus [14]): 8.25 mg/kg; ED50 (Mus musculus [15]): > 100 mg/kg; TD50 at 3 h [16]: 114 mg/kg; ED50 (Mus musculus [17]): > 100 mg/kg
O=[N+]([O-])/C=C(\NC1CCCCCCC1)NS(=O)(=O)c1cnccc1NC1CCCCCC1 | 1 | 4 | 23 | 2.57 |  | 
Cc1cccc(Nc2ccncc2S(=O)(=O)N/C(=C/[N+](=O)[O-])NC2CCCCC2)c1 | 1 |  | 29 | 1.66 | 2 | 
O=[N+]([O-])/C=C(\NC1CCCCCC1)NS(=O)(=O)c1cnccc1NC1CCCCCCC1 | 2 |  | 20 | 2.59 | 5 | 
O=[N+]([O-])/C=C(\NC1CCCCC1)NS(=O)(=O)c1cnccc1NC1CCCCCC1 | 1 |  | 18 | 1.99 | 5 | 
Cc1cccc(Nc2ccncc2S(=O)(=O)N/C(=C/[N+](=O)[O-])NC(C)C)c1 |  |  |  |  |  | logD [7]: 1.12
O=[N+]([O-])/C=C(\NC1CCCCCCC1)NS(=O)(=O)c1cnccc1NC1CCCCCCC1 | 0 | 3 | 22 | 2.86 |  | 
O=[N+]([O-])/C=C(\NC1CCCCC1)NS(=O)(=O)c1cnccc1NC1CCCCC1 | 0 | 4 | 20 | 1.67 |  | 
O=[N+]([O-])/C=C(\NC1CCCCCCC1)NS(=O)(=O)c1cnccc1NC1CCCCC1 | 2 | 4 | 21 | 2.27 |  | 
O=C1NC(=O)C(c2ccccc2)(c2ccccc2)N1 [PHENYTOIN] |  |  |  |  |  | ED50 (Mus musculus [18]): > 100 mg/kg; ED50 (Mus musculus [19]): > 100 mg/kg; ED50 (Mus musculus [20]): > 100 mg/kg; ED50 (Mus musculus [21]): > 100 mg/kg; ED50 (Mus musculus [22]): 9.51 mg/kg
Cc1cccc(Nc2ccncc2S(=O)(=O)NC(=O)NC(C)C)c1 [TORSEMIDE] | 0 |  | 88 |  | 0 | 
